Screening results as filed in PubChem.
M4 ag: human M4 muscarinic receptor agonists, primary screen, CHO-K1 cells, Fluo-8 calcium fluorescence; CHO-K1 hM4/Gqi5; vehicle 0%, full acetylcholine response 100%; activation, % at 3 µM; actives 0.14% (n = 360,000);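 active means activation above the run mean over all test wells plus 3 SD, cut at about 32% in these data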;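 further: peak over basal fluorescence ratio per well then scaled between controls; 0% = DMSO wells and 100% = acetylcholine at EC100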
CHRM5 PAM: human M5 muscarinic receptor positive allosteric modulators, primary screen, CHO-K1 cells, Fluo-8 calcium fluorescence. Muscarinic acetylcholine receptor M5 (Homo sapiens), P08912. CHO-K1 hM5, ACh EC20 PAM; 0% = ACh EC20, 100% = ACh EC100. activation, % at 3 µM. actives 0.3% (n = 360,000). AID 624038, 2012;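 active means activation above the run cutoff, the mean activation of all test compounds plus 3 SD, cut at about 18% in these data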
Target sequence (P08912 whole entry, looked up): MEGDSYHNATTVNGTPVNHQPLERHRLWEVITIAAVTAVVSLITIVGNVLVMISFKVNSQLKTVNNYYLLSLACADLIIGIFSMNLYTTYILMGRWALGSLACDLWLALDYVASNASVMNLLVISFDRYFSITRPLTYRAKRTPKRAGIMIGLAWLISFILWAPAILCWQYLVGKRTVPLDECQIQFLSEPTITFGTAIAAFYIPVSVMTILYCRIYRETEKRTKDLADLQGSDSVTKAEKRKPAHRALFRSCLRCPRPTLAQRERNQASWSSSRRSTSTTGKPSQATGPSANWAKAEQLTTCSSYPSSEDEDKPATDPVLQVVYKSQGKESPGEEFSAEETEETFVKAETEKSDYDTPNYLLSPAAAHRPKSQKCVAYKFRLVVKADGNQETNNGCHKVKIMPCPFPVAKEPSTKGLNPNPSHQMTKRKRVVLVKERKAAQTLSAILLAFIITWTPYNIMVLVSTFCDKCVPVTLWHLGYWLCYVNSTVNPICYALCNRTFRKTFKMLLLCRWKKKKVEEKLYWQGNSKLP
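System: CHO-K1 cell line with stable human muscarinic M5 receptor expression | Also added: EC20 acetylcholine as agonist stimulus | Compound: One concentration, 3 µM final (nominal) | Timing: Fluo-8 loading 80 min at 37 °C plus 30 min room temperature | Measured by: Fluo-8 calcium dye fluorescence, kinetic read | Read-out basis: % activation, ACh-normalized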
CHRM4 PAM: human M4 muscarinic receptor positive allosteric modulators, primary screen, CHO-K1 cells, Fluo-8 calcium fluorescence; actives 0.4% (n = 360,000); CHO-K1 hM4/Gqi5, ACh EC20; 0% = ACh EC20, 100% = maximal ACh; activation, % at 3 µM; Muscarinic acetylcholine receptor M4 (Homo sapiens), P08173;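 active means activation above its plate's cutoff, the mean activation of sample wells plus 3 SD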
M5 ag: human M5 muscarinic receptor agonists, primary screen, CHO-K1 cells, Fluo-8 calcium fluorescence | Muscarinic acetylcholine receptor M5 (Homo sapiens), P08912 | CHO-K1 hM5 cells; 0% DMSO wells, 100% maximal acetylcholine response | activation, % at 3 µM | actives 0.19% (n = 360,000) | AID 624037, 2012;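 active means activation above the run's mean over test compounds plus 3 SD, cut at about 23% in these data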;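 further: signal is peak over basal fluorescence ratio across the kinetic read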
CHRM5 antagonist: human M5 muscarinic receptor antagonists, primary screen, CHO cells, Fluo-8 calcium fluorescence; Muscarinic acetylcholine receptor M5 (Homo sapiens), P08912; CHO-hM5 cells, ACh EC80; inhibition, % at 3 µM; actives 0.59% (n = 360,000);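 active means inhibition above a per-plate cutoff, the mean of that plate's test compounds plus 3 SD, cut at about 27% in these data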;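 further: 0% = acetylcholine EC80 with DMSO and 100% = DMSO without agonist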
M4 antag: human M4 muscarinic receptor antagonists, primary screen, CHO cells, Fluo-8 calcium fluorescence | Muscarinic acetylcholine receptor M4 (Homo sapiens), P08173 | CHO-hM4 cells, ACh EC80 | inhibition, % at 3 µM | actives 0.73% (n = 360,000) | AID 624125, 2012;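 active means inhibition above its plate's cutoff, the mean inhibition of sample wells plus 3 SD, cut at about 27% in these data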;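 further: 0% = acetylcholine EC80 with DMSO and 100% = DMSO without agonist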
* = called active by the depositor. The list is not random: actives were taken first. Their share in the collection is about 1.9%.

SMILES	M4 ag	CHRM5 PAM	CHRM4 PAM	M5 ag	CHRM5 antagonist	M4 antag
COc1cccc(CNC(=O)Cn2nc(C)c([N+](=O)[O-])c2C)c1	0	21*	5	1	-8	-20
O=C(C1=C(O)C(=O)N(CCOCCO)C1c1cccc([N+](=O)[O-])c1)c1cccs1 (stereo unspecified)	1	22*	3	5	-12	-20
CCOC(=O)C1(C)CCN1C(=O)c1cccc2ccccc12 (stereo unspecified)	1	2	-5	1	0	9
Cc1cccnc1CN1CCN(Cc2nc(C(c3ccccc3)c3ccccc3)no2)CC1	1	-36	-55	-19	9	36*
O=C(Nc1cccc([N+](=O)[O-])c1)NN1CCCCCC1	14	-20	-4	6	30*	11
CN(C)S(=O)(=O)c1cccc(NC(=S)NNC(=O)c2cc3ccccc3cc2O)c1	1	-5	-1	0	7	3
CCC(=O)N1CCN(C(=O)c2ccccc2)CC1	0	-10	-16	1	-2	75*
O=C(C=Cc1ccc2c(c1)OCO2)c1ccccc1	1	0	-2	2	-1	-4
COc1ccc(C(=O)Nc2cc(-c3ccccc3)nn2-c2ccccc2F)cc1	-1	25*	21	-7	-13	-4
COc1ccc(/C=C2\SC(=S)N(CCC(=O)N(CCO)Cc3ccccc3)C2=O)cc1OC	5	8	37*	-2	-5	17
CC1CCN(c2nc3nonc3nc2Nc2ccc(F)cc2)CC1	5	-16	-6	-6	10	-7
CCc1ccc(-c2nc(CN3CCC(C(=O)N4CCN(c5ccccn5)CC4)CC3)c(C)o2)cc1	7	-8	-13	-6	6	-1
Cc1ccc(S(=O)(=O)N2c3ccccc3OCC2C(C)(C)C)cc1 (stereo unspecified)	-1	21*	-3	12	-12	-4
COc1c(C)cc(C(O)c2ncc(-c3ccccc3)[nH]2)cc1C (stereo unspecified)	3	-3	11	4	6	-19
O=C(NCc1ccccn1)c1cccc(NS(=O)(=O)c2ccc(Br)cc2)c1	4	1	-2	8	0	4
CN1CCN(CC2(O)CCN(S(=O)(=O)c3ccc(Cl)cc3)CC2)CC1	0	11	-5	-1	7	5
COCCn1c(SCC(=O)NCC2CCCO2)nc2c(c1=O)SCC2 (stereo unspecified)	0	-1	-3	-3	-8	-4
CCCCc1ccc(S(=O)(=O)NC2CCS(=O)(=O)C2)cc1 (stereo unspecified)	10	21*	-6	8	23	1
O=C(O)[C@@H]1CCCN1S(=O)(=O)c1cccc(S(=O)(=O)N2CCC[C@H]2C(=O)O)c1	0	0	4	1	7	6
CCOC(=O)/C(=C/c1ccc(Cl)cc1)NC(=O)c1ccco1	2	14	24*	-5	-2	-12
CC(C)[N+](C)(CCOC(=O)C1c2ccccc2Oc2ccccc21)C(C)C	0	-18	-18	-2	98*	100*
C=CCn1c(C)cc(C(=O)CSc2nc3ccccc3[nH]2)c1C	29	-23	-15	11	20	29*
COc1ccc(C(CNC(=O)C(=O)NC2CCCC2)N2CCN(C)CC2)cc1 (stereo unspecified)	1	9	8	-3	-5	0
CC(=O)NNc1nc(-c2ccc(C)cc2)cs1	0	-1	-1	-3	2	7
CCNc1nc(NCC)n2c(SCC(=O)Nc3cccc(Cl)c3)nnc2n1	0	22*	8	1	-8	-15
SMILES	M4 ag	CHRM5 PAM	CHRM4 PAM	M5 ag	CHRM5 antagonist	M4 antag
FC(F)Oc1ccc(NC(=S)NC2CCCCCCC2)cc1	16	-12	-8	1	34*	6
Oc1c(N=Nc2ccccn2)ccc2ccccc12	1	-14	0	-7	33*	35*
CN(C)c1ccc(/C=C(/C#N)C(=O)NCc2ccccc2)o1	9	-16	-7	25*	15	3
O=C(O)C1CCCCC1C(=O)NCc1ccc(F)cc1 (stereo unspecified)	0	4	34*	2	-2	-1
CC1(c2ccc([N+](=O)[O-])cc2)NC(=O)N(CC(=O)c2ccc3c(c2)OCO3)C1=O (stereo unspecified)	33*	-15	-6	36*	6	-7
COc1ccc(S(=O)(=O)N2CCN(c3ccccc3)CC2)cc1	1	-12	1	-5	28*	4
COc1ccc(OC)c(C(=O)CCCC(=O)c2cc(OC)ccc2OC)c1	2	-5	-6	-5	4	31*
O=C(NCc1ccncc1)Nc1cccc(Cl)c1	1	2	1	-7	-5	-7
CCn1c(=O)c([N+](=O)[O-])c(Cl)c2ccccc21	7	-14	-21	1	23	39*
COc1ccc(/C=N/Nc2nonc2N)cc1	1	-3	1	0	1	8
CSc1ccc(CN2CCN(C3CCCC3)C(CCO)C2)cc1 (stereo unspecified)	2	-1	-27	-15	0	57*
C=CCn1c(C)c(C(C)=O)c(N2CCCC2)nc1=S	0	7	-14	-13	-1	72*
COc1ccccc1-n1cnc2cc(NCc3ccccn3)ccc21	0	-19	-15	-5	20	42*
Cc1cc2nc(-c3nnnn3C3CCCCC3)c(=O)[nH]c2cc1C	0	-5	6	0	3	-7
COc1ccc(OC)c(N2CC(O)(c3cccs3)[N+]3=C2SCCC3)c1 (stereo unspecified)	0	10	1	-2	-1	3
O=C1Nc2ccc(Br)cc2C1(O)c1ccccc1 (stereo unspecified)	6	-1	0	0	-3	-17
O=C(Nc1ccn(CC(=O)N2CCN(c3ccccn3)CC2)c(=O)n1)OCc1ccccc1	2	2	1	-2	9	-10
COc1ccc(-c2ccc(C(=O)NCc3ccc(N4CCN(C)CC4)cc3)c3occc23)c(C)c1	5	-3	-4	-1	5	0
